Results published in ChEMBL document CHEMBL3785077 (J Med Chem, 2016).
The source made the active and inactive calls. No cut-off for these calls is given here.

Key:
Cholinesterase [1] = molecular target: T1, Cholinesterase (Equus caballus, UniProt P81908); assay: Inhibition of equine serum butyrylcholinesterase using […] as substrate preincubated for 30 mins followed by substrate addition measured after 2.5 mins by Ellman's spectrophotometric method
Procedure, shortened: (§1)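 Ellman assay at 25 °C in phosphate buffer pH 8.0. Enzyme (AChE from human erythrocytes, BChE from equine or human serum; 2.5 units/mL stock with 2 mg/mL BSA) and DTNB (0.3 mM in assay) preincubated with compound from ethanol stocks (1 nM−1 mM in assay). Ethanol control, triplicates, IC50 from activity vs log concentration.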

Cholinesterase [2] = molecular target: Cholinesterase (Homo sapiens, UniProt P06276); assay: Inhibition of human butyrylcholinesterase using […] as substrate preincubated for 30 mins followed by substrate addition measured after 2.5 mins by Ellman's spectrophotometric method
Procedure, shortened: as §1, with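 “assay). Acetyl- or butyrylthiocholine added (452 μM in assay), absorbance at 412 nm after 2.5 min.” for “assay).”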

Acetylcholinesterase [3] = molecular target: T2, Acetylcholinesterase (Homo sapiens, UniProt P22303); assay: Inhibition of human acetylcholinesterase using […] as substrate at 100 uM preincubated for 4.5 mins followed by substrate addition measured after 2.5 mins by Ellman's spectrophotometric method
[4] = molecular target: Cholinesterase (Equus caballus) (UniProt P81908); assay: (§2) Pseudo-irreversible inhibition of equine serum butyrylcholinesterase assessed as apparent affinity between enzyme and inhibitor at equilibrium state using p-nitrophenyl butyrate as substrate preincubated for 5 to 40 mins followed by substrate addition by double reciprocal plot analysis
[5] = molecular target: Cholinesterase (Equus caballus) (UniProt P81908); assay: Pseudo-irreversible inhibition of equine serum butyrylcholinesterase assessed as carbamoylation rate of inhibitor from reversible enzyme inhibitor complex to carbamoylated enzyme using p-nitrophenyl butyrate as substrate preincubated for 5 to 40 mins followed by substrate addition by double reciprocal plot analysis
[6] = molecular target: Cholinesterase (Equus caballus) (UniProt P81908); assay: as §2, with “assessed as ratio of carbamoylation rate of inhibitor to apparent affinity” for “assessed as apparent affinity”
[7] = molecular target: Cholinesterase (Equus caballus) (UniProt P81908); assay: Pseudo-irreversible inhibition of equine serum butyrylcholinesterase assessed as decarbamoylation rate using […] as substrate preincubated for 1 hr followed by 1000 fold dilution
Procedure, shortened: (§3)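 Enzyme incubated 1 h with inhibitor at a fully inhibiting concentration, then diluted 1:1000 in assay buffer. Activity measured by Ellman assay at various times after dilution, with uninhibited enzyme treated the same way as control. First-order fit of activity recovery gives k4.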

[8] = Antioxidant activity assessed as trolox equivalents of AAPH radical scavenging activity preincubated for 15 mins followed by AAPH addition measured every 60 secs for 90 mins by ORAC assay; format: physicochemical; conditions: 1.5 h
Procedure, shortened: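 ORAC-FL: compound (1−5 μM) with fluorescein (300 nM final) in 75 mM phosphate buffer pH 7.4, 15 min at 37 °C, then AAPH (12 mM final). Fluorescence read every 60 s for 90 min (ex 485/em 535 nm). […] Samples in quadruplicate, ≥4 independent runs.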

[9] = Neurotoxicity against mouse HT22 cells assessed as cell viability up to 10 uM after 24 hrs by MTT assay; format: toxicity, cell-based, HT-22; conditions: read-out: Activity
Procedure, shortened: (§4)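 Murine hippocampal HT-22 cells in high-glucose DMEM with 10% heat-inactivated FCS, 37 °C, 5% CO2. […] MTT 3 h, SDS lysis, absorbance at 560 nm, viability as % of untreated cells.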

HT-22 [10] = assay: Neuroprotective activity against glutamate-induced oxycytotic cell death in mouse HT22 cells assessed as cell viability at 5 to 25 uM after 24 hrs by MTT assay; format: functional, cell-based; procedure, shortened: as §4
[11] = molecular target: Cholinesterase (Equus caballus) (UniProt P81908); assay: Pseudo-irreversible inhibition of equine serum butyrylcholinesterase assessed as half life for carbamoylated enzyme using […] as substrate preincubated for 1 hr followed by 1000 fold dilution; procedure, shortened: as §3
Acetylcholinesterase [12] = molecular target: T2, Acetylcholinesterase; assay: Inhibition of human acetylcholinesterase using […] as substrate at 10 uM preincubated for 4.5 mins followed by substrate addition measured after 2.5 mins by Ellman's spectrophotometric method
[13] = Neurotoxicity against mouse HT22 cells assessed as decrease in cell viability at 25 uM after 24 hrs by MTT assay; format: toxicity, cell-based; conditions: ht-22, 24 h; procedure, shortened: as §4
Cholinesterase [14] = molecular target: T1, Cholinesterase; assay: Inhibition of equine serum butyrylcholinesterase using […] as substrate preincubated for 4.5 mins followed by substrate addition measured after 2.5 mins by Ellman's spectrophotometric method
Procedure, shortened: as §1, with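 “assay). Acetyl- or butyrylthiocholine added (452 μM in assay), absorbance at 412 nm after 2.5 min.” for “assay).”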

Acetylcholinesterase [15] = molecular target: T2, Acetylcholinesterase; assay: Inhibition of human acetylcholinesterase using […] as substrate at 50 uM preincubated for 4.5 mins followed by substrate addition measured after 2.5 mins by Ellman's spectrophotometric method
[16] = Neurotoxicity against mouse HT22 cells assessed as cell viability at 1 and 5 uM after 24 hrs by MTT assay; format: toxicity, cell-based; conditions: ht-22, 24 h
Procedure, shortened: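 HT-22 murine hippocampal cells grown in high-glucose DMEM plus 10% heat-inactivated FCS at 37 °C, 5% CO2. After 24 h culture in plates, treated 24 h with compound (DMSO ≤0.1% final) without glutamate. Viability read by MTT (3 h), SDS lysis buffer pH 4.1, absorbance at 560 nm, given as percent of untreated control.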

HT-22 [17] = assay: Neuroprotective activity against glutamate-induced oxycytotic cell death in mouse HT22 cells assessed as cell viability at 5 uM after 24 hrs by MTT assay; format: functional, cell-based
Procedure, shortened: (§5)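 Murine hippocampal HT-22 cells in high-glucose DMEM with 10% heat-inactivated FCS, 37 °C, 5% CO2. […] MTT (4 mg/mL in PBS, diluted 1:10 in medium) for 3 h, lysis in 10% SDS pH 4.1, absorbance 560 nm; viability as % of untreated cells.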

HT-22 [18] = assay: Neuroprotective activity against glutamate-induced oxycytotic cell death in mouse HT22 cells assessed as cell viability at 25 uM after 24 hrs by MTT assay; format: functional, cell-based
Procedure, shortened: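 Murine hippocampal HT-22 cells in high-glucose DMEM with 10% heat-inactivated FCS, 37 °C, 5% CO2. MTT (4 mg/mL in PBS, diluted 1:10 in medium) for 3 h, lysis in 10% SDS pH 4.1, absorbance 560 nm; viability as % of untreated cells.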

HT-22 [19] = assay: Neuroprotective activity against glutamate-induced oxycytotic cell death in mouse HT22 cells assessed as cell viability at 1 uM after 24 hrs by MTT assay; format: functional, cell-based; procedure, shortened: as §5

T2 sequence (P22303 whole entry): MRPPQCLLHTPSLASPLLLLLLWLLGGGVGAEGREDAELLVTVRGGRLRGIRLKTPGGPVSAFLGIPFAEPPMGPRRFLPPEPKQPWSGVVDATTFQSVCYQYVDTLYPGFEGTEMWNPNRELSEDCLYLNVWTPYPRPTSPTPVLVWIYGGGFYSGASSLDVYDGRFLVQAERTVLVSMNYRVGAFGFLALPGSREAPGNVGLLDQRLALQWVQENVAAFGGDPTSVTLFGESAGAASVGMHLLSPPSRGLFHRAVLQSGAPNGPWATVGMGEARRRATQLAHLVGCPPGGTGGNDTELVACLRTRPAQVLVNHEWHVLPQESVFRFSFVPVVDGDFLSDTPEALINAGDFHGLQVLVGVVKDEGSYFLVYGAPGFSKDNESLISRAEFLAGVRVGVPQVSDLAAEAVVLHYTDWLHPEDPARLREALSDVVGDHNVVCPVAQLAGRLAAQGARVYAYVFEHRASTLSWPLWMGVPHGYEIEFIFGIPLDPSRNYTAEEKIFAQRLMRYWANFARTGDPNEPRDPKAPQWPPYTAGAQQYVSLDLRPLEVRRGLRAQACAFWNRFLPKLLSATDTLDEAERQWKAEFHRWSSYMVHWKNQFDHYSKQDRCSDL
Cholinesterase (Equus caballus), sequence (P81908 whole entry): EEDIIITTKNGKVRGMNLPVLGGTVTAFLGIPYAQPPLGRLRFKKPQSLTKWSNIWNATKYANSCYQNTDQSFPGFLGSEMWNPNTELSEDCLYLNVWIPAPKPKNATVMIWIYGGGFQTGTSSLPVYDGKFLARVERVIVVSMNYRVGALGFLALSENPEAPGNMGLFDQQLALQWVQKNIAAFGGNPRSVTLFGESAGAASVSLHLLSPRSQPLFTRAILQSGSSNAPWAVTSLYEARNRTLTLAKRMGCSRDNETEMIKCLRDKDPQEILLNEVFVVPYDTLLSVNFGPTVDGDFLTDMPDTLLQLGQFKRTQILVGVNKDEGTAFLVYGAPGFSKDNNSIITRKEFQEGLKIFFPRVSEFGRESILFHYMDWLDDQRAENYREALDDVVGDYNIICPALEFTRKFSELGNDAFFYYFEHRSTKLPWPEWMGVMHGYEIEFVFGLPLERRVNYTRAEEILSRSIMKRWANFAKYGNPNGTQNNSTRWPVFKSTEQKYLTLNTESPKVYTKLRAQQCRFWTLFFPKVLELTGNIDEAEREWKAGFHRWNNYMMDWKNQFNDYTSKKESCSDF
T1 sequence (P81908 whole entry): as above
Cholinesterase (Homo sapiens, UniProt P06276), sequence (P06276 whole entry): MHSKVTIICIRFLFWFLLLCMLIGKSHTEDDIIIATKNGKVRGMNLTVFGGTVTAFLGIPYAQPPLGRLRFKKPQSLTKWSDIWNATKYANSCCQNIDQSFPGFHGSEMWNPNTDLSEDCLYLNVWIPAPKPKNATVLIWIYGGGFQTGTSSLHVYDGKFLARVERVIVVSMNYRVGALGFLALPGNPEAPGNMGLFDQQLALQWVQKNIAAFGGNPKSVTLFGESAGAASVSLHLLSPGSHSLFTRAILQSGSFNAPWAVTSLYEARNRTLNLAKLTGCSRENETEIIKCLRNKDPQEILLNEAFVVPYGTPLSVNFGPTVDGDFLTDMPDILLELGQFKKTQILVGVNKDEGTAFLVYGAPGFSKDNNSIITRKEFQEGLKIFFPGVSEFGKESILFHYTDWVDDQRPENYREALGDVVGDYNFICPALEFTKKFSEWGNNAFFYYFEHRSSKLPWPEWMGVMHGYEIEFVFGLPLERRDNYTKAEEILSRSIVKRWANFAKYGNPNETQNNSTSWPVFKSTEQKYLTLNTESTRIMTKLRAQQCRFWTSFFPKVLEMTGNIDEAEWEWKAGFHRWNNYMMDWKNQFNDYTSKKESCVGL

CCCCCCCNC(=O)Oc1ccc2c(c1)CN(C)C(c1cccs1)N2C (centres undefined)
IC50 (Cholinesterase [1]): 14 nM | IC50 (Cholinesterase [2]): 13 nM | inhibition (Acetylcholinesterase [3]): 0% | K [4]: 14.3 nM | K [5]: 0.14 min⁻¹ | Ratio [6]: 9.79 µM⁻¹ min⁻¹ | K [7]: 0.14 h⁻¹ | Activity [8]: 0.2 equiv | viability at 24 h [9]: > 80% | Activity (HT-22 [10]): Active | T1/2 [11]: 5 h

CCCCCCCNC(=O)Oc1ccc2c(c1)CN(Cc1ccccc1)C(c1ccccc1)N2C (centres undefined)
IC50 (Cholinesterase [1]): 34 nM | inhibition (Acetylcholinesterase [12]): 17% | Activity [8]: 1.7 equiv | viability at 24 h [9]: > 80% | Activity [13]: Non-toxic | Activity (HT-22 [10]): Active

CN1c2ccc(O)cc2CN(Cc2ccccc2)C1c1ccccc1 (centres undefined)
IC50 (Cholinesterase [14]): 14800 nM | inhibition (Acetylcholinesterase [15]): 16% | Activity [8]: 3.9 equiv | Activity [16]: Non-toxic | Activity (HT-22 [17]): Active | Activity (HT-22 [18]): inactive | Activity (HT-22 [19]): Active
